# Source: ChEMBL document CHEMBL4689842, “EUbOPEN Chemogenomics Library wave 1” (2021)
# Tested on: HEK-293T
# Assay: Multiplex assay against HEK293T;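 on Population Tubulin-Different-Phenotype (%): share of the cells with healthy nuclei that show this phenotype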
# Type: toxicity, cell-based
# Settings: human
# How it was run: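 Tubulin, mitochondrial-mass and membrane-permeability phenotypes are per cents of healthy-nucleus cells. Cells were gated by CellPathfinder machine learning into Hoechst high-intensity objects or normal cells, normal cells into healthy, pyknosed or fragmented nuclei, and pyknosed cells into mitotic or apoptotic. Before that, live cells stained at seeding with Hoechst33342, BioTracker Green Microtubule Cytoskeleton Dye, MitoTracker Red and Annexin V Alexa Fluor 680 were imaged on a CQ1 microscope at 37°C and 5% CO2 after compound addition.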
# [1] = 12 h, 1 µM, compound concentration 1 uM, replicate 1
# [2] = 12 h, 1 µM, compound concentration 1 uM, replicate 2
# [3] = 12 h, 10 µM, compound concentration 10 uM, replicate 1
# [4] = 12 h, 10 µM, compound concentration 10 uM, replicate 2
# [5] = 24 h, 1 µM, compound concentration 1 uM, replicate 1
# [6] = 24 h, 1 µM, compound concentration 1 uM, replicate 2
# [7] = 24 h, 10 µM, compound concentration 10 uM, replicate 1
# [8] = 24 h, 10 µM, compound concentration 10 uM, replicate 2
# [9] = 48 h, 1 µM, compound concentration 1 uM, replicate 1
# [10] = 48 h, 1 µM, compound concentration 1 uM, replicate 2
# [11] = 48 h, 10 µM, compound concentration 10 uM, replicate 1
# [12] = 48 h, 10 µM, compound concentration 10 uM, replicate 2
smiles,measurement,setting,value
COC(=N)c1nc2ccc3ncnc(Nc4ccc(OC)cc4F)c3c2s1,Population Apoptotic (%),[1],15%
same,Population Fragmented Nuclei (%),[1],16%
same,Population Healthy Nuclei (%),[1],53%
same,Population Hoechst High Intensity Objects (%),[1],21%
same,Population Membrane Permeable-Phenotype (%),[1],3%
same,Population Mitochondria Different-Phenotype (%),[1],12%
same,Population Mitotic Cells (%),[1],84%
same,Population Normal (%),[1],78%
same,Population Pyknosed Nuclei (%),[1],29%
same,Population Tubulin-Different-Phenotype (%),[1],5%
same,Total Cell Count,[1],546
same,Population Apoptotic (%),[2],24%
same,Population Fragmented Nuclei (%),[2],4%
same,Population Healthy Nuclei (%),[2],87%
same,Population Hoechst High Intensity Objects (%),[2],5%
same,Population Membrane Permeable-Phenotype (%),[2],0%
same,Population Mitochondria Different-Phenotype (%),[2],21%
same,Population Mitotic Cells (%),[2],75%
same,Population Normal (%),[2],94%
same,Population Pyknosed Nuclei (%),[2],7%
same,Population Tubulin-Different-Phenotype (%),[2],9%
same,Total Cell Count,[2],1072
same,Population Apoptotic (%),[3],19%
same,Population Fragmented Nuclei (%),[3],10%
same,Population Healthy Nuclei (%),[3],66%
same,Population Hoechst High Intensity Objects (%),[3],10%
same,Population Mitochondria Different-Phenotype (%),[3],6%
same,Population Mitotic Cells (%),[3],80%
same,Population Normal (%),[3],89%
same,Population Pyknosed Nuclei (%),[3],22%
same,Population Tubulin-Different-Phenotype (%),[3],4%
same,Total Cell Count,[3],552
same,Population Apoptotic (%),[4],4%
same,Population Fragmented Nuclei (%),[4],6%
same,Population Healthy Nuclei (%),[4],88%
same,Population Hoechst High Intensity Objects (%),[4],3%
same,Population Membrane Permeable-Phenotype (%),[4],2%
same,Population Mitochondria Different-Phenotype (%),[4],8%
same,Population Mitotic Cells (%),[4],95%
same,Population Normal (%),[4],96%
same,Population Pyknosed Nuclei (%),[4],5%
same,Population Tubulin-Different-Phenotype (%),[4],6%
same,Total Cell Count,[4],1236
same,Population Apoptotic (%),[5],19%
same,Population Fragmented Nuclei (%),[5],14%
same,Population Healthy Nuclei (%),[5],71%
same,Population Hoechst High Intensity Objects (%),[5],11%
same,Population Membrane Permeable-Phenotype (%),[5],3%
same,Population Mitochondria Different-Phenotype (%),[5],7%
same,Population Mitotic Cells (%),[5],80%
same,Population Normal (%),[5],88%
same,Population Pyknosed Nuclei (%),[5],13%
same,Population Tubulin-Different-Phenotype (%),[5],12%
same,Total Cell Count,[5],573
same,Population Apoptotic (%),[6],17%
same,Population Healthy Nuclei (%),[6],82%
same,Population Hoechst High Intensity Objects (%),[6],5%
same,Population Mitochondria Different-Phenotype (%),[6],4%
same,Population Mitotic Cells (%),[6],82%
same,Population Normal (%),[6],94%
same,Population Pyknosed Nuclei (%),[6],2%
same,Population Tubulin-Different-Phenotype (%),[6],19%
same,Total Cell Count,[6],1668
same,Population Apoptotic (%),[7],16%
same,Population Fragmented Nuclei (%),[7],9%
same,Population Healthy Nuclei (%),[7],82%
same,Population Hoechst High Intensity Objects (%),[7],8%
same,Population Membrane Permeable-Phenotype (%),[7],7%
same,Population Mitochondria Different-Phenotype (%),[7],2%
same,Population Mitotic Cells (%),[7],83%
same,Population Normal (%),[7],91%
same,Population Pyknosed Nuclei (%),[7],8%
same,Population Tubulin-Different-Phenotype (%),[7],8%
same,Total Cell Count,[7],657
same,Population Apoptotic (%),[8],4%
same,Population Fragmented Nuclei (%),[8],20%
same,Population Healthy Nuclei (%),[8],77%
same,Population Hoechst High Intensity Objects (%),[8],3%
same,Population Membrane Permeable-Phenotype (%),[8],4%
same,Population Mitotic Cells (%),[8],95%
same,Population Normal (%),[8],96%
same,Population Pyknosed Nuclei (%),[8],2%
same,Population Tubulin-Different-Phenotype (%),[8],5%
same,Total Cell Count,[8],2058
CN1C2CCC1CC(OC(c1ccc(F)cc1)c1ccc(F)cc1)C2.Cl (stereo not given),Population Apoptotic (%),[1],50%
same,Population Fragmented Nuclei (%),[1],12%
same,Population Healthy Nuclei (%),[1],27%
same,Population Hoechst High Intensity Objects (%),[1],12%
same,Population Membrane Permeable-Phenotype (%),[1],2%
same,Population Mitochondria Different-Phenotype (%),[1],84%
same,Population Mitotic Cells (%),[1],50%
same,Population Normal (%),[1],87%
same,Population Pyknosed Nuclei (%),[1],60%
same,Population Tubulin-Different-Phenotype (%),[1],58%
same,Total Cell Count,[1],303
same,Population Apoptotic (%),[2],18%
same,Population Fragmented Nuclei (%),[2],2%
same,Population Healthy Nuclei (%),[2],43%
same,Population Hoechst High Intensity Objects (%),[2],3%
same,Population Membrane Permeable-Phenotype (%),[2],18%
same,Population Mitochondria Different-Phenotype (%),[2],35%
same,Population Mitotic Cells (%),[2],81%
same,Population Normal (%),[2],96%
same,Population Pyknosed Nuclei (%),[2],54%
same,Population Tubulin-Different-Phenotype (%),[2],56%
same,Total Cell Count,[2],252
same,Population Apoptotic (%),[3],80%
same,Population Fragmented Nuclei (%),[3],9%
same,Population Healthy Nuclei (%),[3],25%
same,Population Hoechst High Intensity Objects (%),[3],13%
same,Population Membrane Permeable-Phenotype (%),[3],1%
same,Population Mitochondria Different-Phenotype (%),[3],100%
same,Population Mitotic Cells (%),[3],19%
same,Population Normal (%),[3],86%
same,Population Pyknosed Nuclei (%),[3],65%
same,Population Tubulin-Different-Phenotype (%),[3],98%
same,Total Cell Count,[3],280
same,Population Apoptotic (%),[4],63%
same,Population Fragmented Nuclei (%),[4],3%
same,Population Healthy Nuclei (%),[4],21%
same,Population Hoechst High Intensity Objects (%),[4],6%
same,Population Membrane Permeable-Phenotype (%),[4],2%
same,Population Mitochondria Different-Phenotype (%),[4],92%
same,Population Mitotic Cells (%),[4],36%
same,Population Normal (%),[4],93%
same,Population Pyknosed Nuclei (%),[4],74%
same,Population Tubulin-Different-Phenotype (%),[4],95%
same,Total Cell Count,[4],201
same,Population Apoptotic (%),[5],48%
same,Population Fragmented Nuclei (%),[5],15%
same,Population Healthy Nuclei (%),[5],19%
same,Population Hoechst High Intensity Objects (%),[5],14%
same,Population Membrane Permeable-Phenotype (%),[5],10%
same,Population Mitochondria Different-Phenotype (%),[5],76%
same,Population Mitotic Cells (%),[5],51%
same,Population Normal (%),[5],85%
same,Population Pyknosed Nuclei (%),[5],64%
same,Total Cell Count,[5],295
same,Population Apoptotic (%),[6],22%
same,Population Fragmented Nuclei (%),[6],4%
same,Population Healthy Nuclei (%),[6],49%
same,Population Hoechst High Intensity Objects (%),[6],1%
same,Population Membrane Permeable-Phenotype (%),[6],12%
same,Population Mitochondria Different-Phenotype (%),[6],35%
same,Population Mitotic Cells (%),[6],77%
same,Population Normal (%),[6],98%
same,Population Pyknosed Nuclei (%),[6],46%
same,Population Tubulin-Different-Phenotype (%),[6],64%
same,Total Cell Count,[6],305
same,Population Apoptotic (%),[7],79%
same,Population Fragmented Nuclei (%),[7],16%
same,Population Healthy Nuclei (%),[7],13%
same,Population Hoechst High Intensity Objects (%),[7],20%
same,Population Membrane Permeable-Phenotype (%),[7],3%
same,Population Mitochondria Different-Phenotype (%),[7],100%
same,Population Mitotic Cells (%),[7],20%
same,Population Normal (%),[7],79%
same,Population Pyknosed Nuclei (%),[7],70%
same,Population Tubulin-Different-Phenotype (%),[7],96%
same,Total Cell Count,[7],292
same,Population Apoptotic (%),[8],88%
same,Population Fragmented Nuclei (%),[8],3%
same,Population Healthy Nuclei (%),[8],28%
same,Population Hoechst High Intensity Objects (%),[8],7%
same,Population Membrane Permeable-Phenotype (%),[8],1%
same,Population Mitochondria Different-Phenotype (%),[8],96%
same,Population Mitotic Cells (%),[8],11%
same,Population Normal (%),[8],92%
same,Population Pyknosed Nuclei (%),[8],67%
same,Population Tubulin-Different-Phenotype (%),[8],86%
same,Total Cell Count,[8],190
same,Population Apoptotic (%),[9],47%
same,Population Fragmented Nuclei (%),[9],20%
same,Population Healthy Nuclei (%),[9],21%
same,Population Hoechst High Intensity Objects (%),[9],19%
same,Population Membrane Permeable-Phenotype (%),[9],7%
same,Population Mitochondria Different-Phenotype (%),[9],53%
same,Population Mitotic Cells (%),[9],52%
same,Population Normal (%),[9],80%
same,Population Pyknosed Nuclei (%),[9],58%
same,Population Tubulin-Different-Phenotype (%),[9],67%
same,Total Cell Count,[9],329
same,Population Apoptotic (%),[10],11%
same,Population Fragmented Nuclei (%),[10],4%
same,Population Healthy Nuclei (%),[10],77%
same,Population Hoechst High Intensity Objects (%),[10],2%
same,Population Membrane Permeable-Phenotype (%),[10],15%
same,Population Mitochondria Different-Phenotype (%),[10],15%
same,Population Mitotic Cells (%),[10],89%
same,Population Normal (%),[10],97%
same,Population Pyknosed Nuclei (%),[10],18%
same,Population Tubulin-Different-Phenotype (%),[10],52%
same,Total Cell Count,[10],565
same,Population Apoptotic (%),[11],78%
same,Population Fragmented Nuclei (%),[11],21%
same,Population Healthy Nuclei (%),[11],8%
same,Population Hoechst High Intensity Objects (%),[11],21%
same,Population Membrane Permeable-Phenotype (%),[11],0%
same,Population Mitochondria Different-Phenotype (%),[11],100%
same,Population Mitotic Cells (%),[11],21%
same,Population Normal (%),[11],78%
same,Population Pyknosed Nuclei (%),[11],69%
same,Population Tubulin-Different-Phenotype (%),[11],95%
same,Total Cell Count,[11],285
same,Population Apoptotic (%),[12],75%
same,Population Fragmented Nuclei (%),[12],9%
same,Population Healthy Nuclei (%),[12],55%
same,Population Hoechst High Intensity Objects (%),[12],10%
same,Population Membrane Permeable-Phenotype (%),[12],1%
same,Population Mitochondria Different-Phenotype (%),[12],96%
same,Population Mitotic Cells (%),[12],24%
same,Population Normal (%),[12],89%
same,Population Pyknosed Nuclei (%),[12],34%
same,Population Tubulin-Different-Phenotype (%),[12],85%
same,Total Cell Count,[12],207
